Measured values: publication PMC3394096 (Investigational New Drugs, 2011)
Entries after “also recorded” stand apart in the source; their conditions may differ. Marks after values point to notes of the source that are not given here.

Experiments:
KSP = details: read-out: IC50 (KSP); background statement, ref not given; cited from earlier work
other kinesins = details: background statement, ref not given; cited from earlier work
[1] = Phase I urinary recovery of unchanged drug; type: in vivo, human; details: on average, at the highest dose levels
Method in brief: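 Urine collected during the 24 h infusion at 0–4, 4–8, 8–12 and 12–24 h, then at 24–28, 28–32, 32–36 and 36–48 h from infusion start. Unchanged test compound concentration and urine volume per interval gave total urinary recovery as percentage of dose. Calculated for subjects at the highest dose levels.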

[2] = test system: human ovarian carcinoma cells; details: treated human ovarian carcinoma cells; cited from earlier work
solid tumors = experiment: Phase I tumor response; type: in vivo, human
Method in brief: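 Patients with measurable taxane-resistant solid tumors received a 24 h continuous IV infusion every 21 days, with serial radiologic assessments. At baseline, longest diameters were summed for up to five lesions per organ and ten in total. Lesions had to measure ≥20 mm by conventional techniques or ≥10 mm by spiral CT. Response and progression were graded by RECIST v1.0.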

A2780 (ovarian cancer) = details: cited from earlier work
[3] = Phase I plasma pharmacokinetics, 24-hour continuous IV infusion; type: in vivo, human
Method in brief: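 Test compound given to patients as a 24 h continuous IV infusion in 21-day cycles. Plasma sampled predose, at 1, 3, 6, 12, 16 and 24 h, then at 24.5–96 h from infusion start. Extraction used pH 10.7 carbonate buffer with MTBE:hexane, then HPLC-MS/MS in positive ion mode; standard curve 1–200 ng/mL. t1/2 from an unweighted single-exponential fit to the log-linear terminal phase. AUC(0-∞) by linear up/log down with extrapolation. Clearance calculated as dose/AUC.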

HCT116 (colon cancer) = details: cited from earlier work
xenograft tumors = details: mice, multi-dose regimen; background statement, ref not given; cited from earlier work
Ca125 antigen = experiment: Phase I serum Ca125 antigen; type: in vivo, human; details: ovarian cancer patient with prolonged stable disease
KB-3-1 (cervical cancer) = details: cited from earlier work
[4] = Phase I safety, dose-limiting toxicity and maximum tolerated dose; type: in vivo, human
[5] = 12 mg/m^2/24 h, treatment-related, all cycles (n=47)
[6] = 17 mg/m^2/24 h, treatment-related, all cycles (n=47)
[7] = 24 mg/m^2/24 h, treatment-related, all cycles (n=47)
[8] = 48 mg/m^2/24 h, treatment-related, all cycles (n=47)

For `CN1CC[C@H](N(C)C(=O)N2CC(c3cc(F)ccc3F)=C[C@@]2(CO)c2ccccc2)[C@H](F)C1` [MK-0731, (2S)-4-(2,5-difluorophenyl)-n-[(3R,4S)-3-fluoro-1-methylpiperidin-4-yl]-2-(hydroxymethyl)-N-methyl-2-phenyl-2,5-dihydro-1H-pyrrole-1-carboxamide], the IC50 (KSP) is given as 2.2 nM, the “selectivity for KSP compared with other kinesins” value (other kinesins) is given as > 20,000 fold and the “dose recovered in urine as unchanged drug” value [1] is given as “less than 4%”. The spindle pole separation [2] was “inhibits spindle pole separation”, the “Number of cycles, patient with stable disease” value (solid tumors; 17 mg/m^2/24 h, non-small cell lung cancer) was 12 ^a cycles and the “Number of cycles, patient with stable disease” value (solid tumors; 17 mg/m^2/24 h, ovarian cancer) was 11 ^a cycles. For the same compound, the “patients with prolonged stable disease” value (solid tumors; 17 mg/m^2/24 h, part 2) was “four”, the “objective tumor response (RECIST)” value (solid tumors; all patients) was “no objective tumor responses; also recorded: no partial or complete responses” and the proliferation (A2780 (ovarian cancer)) was “inhibits proliferation”. For the same compound, the “dose dependence of end of infusion concentrations and AUC” value ([3]; 6 to 48 mg/m^2/24 h) was “increase approximately dose proportionally; also recorded: increased approximately proportionately to the dose administered”, the “AUC (±SD)” value ([3]; at the MTD (17 mg/m^2/24 h)) was 10.5 (±7.3) μM × hour and the “clearance (±SD)” value ([3]; at the MTD (17 mg/m^2/24 h)) was 153 mL/min. The proliferation (HCT116 (colon cancer)) was “inhibits proliferation”, the “growth of xenograft tumors” value (xenograft tumors) was “inhibited to a similar degree” and the “levels of the Ca125 antigen” value (Ca125 antigen) was “No decreases”. For the same compound, the proliferation (KB-3-1 (cervical cancer)) was “inhibits proliferation”, the “toxicities, part 1” value ([4]; 12 mg/m^2) was “no further toxicities were observed” and the “Leukopenia, Grade 2, %” value [4, 5] was 2.1%. For the same compound, the “Neutropenia, Grade 2, %” value [4, 5] was 2.1%, the “Vomiting, Grade 2, %” value [4, 5] was 2.1% and the “DLT, part 1” value ([4]; 17 mg/m^2, six patients) was “none experienced DLT”. For the same compound, the “DLTs, part 2” value ([4]; 17 mg/m^2/24 h, 22 patients) was “no DLTs”, the “Hypophosphatemia, Grade 2, %” value [4, 6] was 2.1% and the “Leukopenia, Grade 3, %” value [4, 6] was 2.1%. The “Thrombocytopenia, Grade 2, %” value [4, 6] was 2.1%, the “Leukopenia, Grade 2, %” value [4, 7] was 2.1% and the “Neutropenia, Grade 2, %” value [4, 7] was 2.1%. The “Neutropenia, Grade 3, %” value [4, 7] was 2.1%, the “Hyperglycemia, Grade 3, %” value [4, 8] was 2.1% and the “Hypocalcemia, Grade 2, %” value [4, 8] was 2.1%. The “Hypophosphatemia, Grade 2, %” value [4, 8] was 2.1%, the “Leukopenia, Grade 2, %” value [4, 8] was 2.1% and the “Leukopenia, Grade 3, %” value [4, 8] was 2.1%. For the same compound, the “Mucosal Inflammation, Grade 2, %” value [4, 8] was 2.1%, the “Nausea, Grade 3, %” value [4, 8] was 2.1% and the “Thrombocytopenia, Grade 2, %” value [4, 8] was 2.1%. For the same compound, the “Vomiting, Grade 3, %” value [4, 8] was 2.1%, the maximum tolerated dose ([4]; 24-hour IV infusion, 21-day cycles) was 17 mg/m^2 and the neuropathy ([4]; all doses) was “without the development of neuropathy”.
For `CC(=O)O[C@H]1C(=O)[C@@]2(C)[C@H]([C@H](OC(=O)c3ccccc3)[C@]3(O)C[C@H](OC(=O)[C@H](O)[C@@H](NC(=O)c4ccccc4)c4ccccc4)C(C)=C1C3(C)C)[C@]1(OC(C)=O)CO[C@@H]1C[C@@H]2O` [paclitaxel, reference compound], the “growth of xenograft tumors” value (xenograft tumors) is listed as “inhibited to a similar degree”.
